pIC50: −log10 of the molar value. Calls of active or inactive are those of the source. The rule behind the calls is not given here.
What was measured:
HUVEC [1] = test: Antiinflammatory activity in HUVEC assessed as downregulation of LPS-induced IL6 mRNA expression at 0.8 to 100 uM by qRT-PCR method; assay type: functional, cell-based; settings: Homo sapiens
How it was run: (§1)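 HUVEC cells grown in DMEM with 10% FBS, streptomycin and penicillin, at 37 °C in humidified 5% CO2. Drug groups received 0.8, 4, 20 or 100 μM drug plus 10 μg/mL LPS. Model group got medium plus LPS, controls got medium only, n = 3 per group. Cells harvested after varying times for cytokine mRNA measurement. Mean ± SD of three independent experiments.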

HUVEC [2] = test: Antiinflammatory activity in HUVEC assessed as downregulation of LPS-induced IL1 mRNA expression at 0.8 to 100 uM by qRT-PCR method; assay type: functional, cell-based; settings: Homo sapiens; how it was run: as §1
HUVEC [3] = test: Antiinflammatory activity in LPS stimulated HUVEC assessed as upregulation of IL10 mRNA expression at 0.8 to 100 uM by qRT-PCR method; assay type: functional, cell-based; settings: Homo sapiens; how it was run: as §1
HepG2 = test: Cytotoxicity against human HepG2 cells after 72 hrs by MTT assay; settings: HepG2, 72 h
A549 = test: Cytotoxicity against human A549 cells after 72 hrs by MTT assay; settings: A549, 72 h
HeLa = test: Cytotoxicity against human HeLa cells after 72 hrs by MTT assay
HCT-116 = test: Cytotoxicity against human HCT116 cells after 72 hrs by MTT assay; settings: HCT-116, 72 h
K562 = test: Cytotoxicity against human K562 cells after 72 hrs by MTT assay; settings: K562, 72 h
Bos taurus = species: Bos taurus; test: Inhibition of calf thymus topoisomerase 1 assessed as decrease in relaxation of supercoiled pBR322 DNA at 100 uM after 30 mins by agarose gel electrophoresis
How it was run: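 Calf-thymus topoisomerase I relaxation of negatively supercoiled pBR322. Supercoiled and relaxed DNA bands resolved. Test concentration 100 μM. Hydroxycamptothecine served as positive control.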

HUVEC [4] = test: Antiinflammatory activity in HUVEC assessed as downregulation of LPS-induced IFN-gamma mRNA expression at 0.8 to 100 uM by qRT-PCR method; assay type: functional, cell-based; settings: Homo sapiens; how it was run: as §1

inhibition (Bos taurus)	SMILES	Activity (HUVEC [1])	Activity (HUVEC [2])	Activity (HUVEC [3])	pIC50 (HepG2)	pIC50 (A549)	pIC50 (HeLa)	pIC50 (HCT-116)	pIC50 (K562)	Activity (HUVEC [4])
	O=C(/C=C/c1ccc(O)cc1)C1=C(O)C(Cc2c(O)c(O[C@@H]3O[C@H](CO)[C@@H](O)[C@H](O)[C@H]3O)c(O)c3c(=O)c(O[C@@H]4O[C@H](CO)[C@@H](O)[C@H](O)[C@H]4O)c(-c4ccc(O)cc4)oc23)=C(O)[C@@](O)(C2O[C@H](CO)[C@@H](O)[C@H](O)[C@H]2O)C1=O (stereo partly drawn)	Active	Active	Dose-dependent effect						
	CC(=O)O[C@H]1C(=O)[C@@]2(C)[C@H]([C@H](OC(=O)c3ccccc3)[C@]3(O)C[C@H](OC(=O)[C@H](O)[C@@H](NC(=O)c4ccccc4)c4ccccc4)C(C)=C1C3(C)C)[C@]1(OC(C)=O)CO[C@@H]1C[C@@H]2O [PACLITAXEL]				5.17	5.26	5.77	5.48	5.57	
Active	O=C(/C=C/c1ccc(O)cc1)C1=C(O)C(C2C3=C(O)[C@@](O)(C4O[C@H](CO)[C@@H](O)[C@H](O)[C@H]4O)C(=O)C(C(=O)/C=C/c4ccc(O)cc4)=C3O[C@@H]2[C@@H](O)[C@H](O)[C@H](O)CO)=C(O)[C@@](O)(C2O[C@H](CO)[C@@H](O)[C@H](O)[C@H]2O)C1=O (stereo partly drawn)	Dose-dependent effect	Dose-dependent effect	Dose-dependent effect						Dose-dependent effect

— ChEMBL document CHEMBL4000168, “Carthorquinosides A and B, Quinochalcone C-Glycosides with Diverse Dimeric Skeletons from Carthamus tinctorius” (J Nat Prod, 2016)
